ChEMBL document CHEMBL4513216, “Probing the Open Global Health Chemical Diversity Library for Multistage-Active Starting Points for Next-Generation Antimalarials” (ACS Infect Dis, 2020)

Assay: Toxicity liver stage against HepG2, at 10uM
Format: cell-based
Parameters: test concentration 10 uM, cell line HepG2-A16-CD81EGFP
Settings: human, HepG2-A16-CD81EGFP cells; read-out: INHIBITION
In short: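 Uninfected HepG2-A16-CD81EGFP cells, 3 × 10^3 per well, 1536-well, plated on prespotted compound at 10 μM final, parasite-free screening media added to match infected plates; puromycin 10 μM positive, DMSO 0.5% negative; run in parallel with 48 h PbLuc assay at 37 °C, 5% CO2; viability by CellTiter-Glo luminescence, normalized to controls.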

SMILES	cytotoxicity at 10 µM [%]
CN(C)CCNC(=O)[C@H]1C[C@H]2CN(C(=O)NC3CCCC3)C[C@@H]1O2	-4.2
Cc1cnn(CC2CN(CC(=O)Nc3c(C)nn(C)c3C)CCO2)c1 (stereo unspecified)	1.08
Cc1cc(C(=O)N2CCC3(CC2)c2nc[nH]c2CCN3CC(C)C)no1	11.1
COCC(C)(C)NS(=O)(=O)C1CS(=O)(=O)c2ccccc21 (stereo unspecified)	4.22
CCOCC1CCN(C(=O)Nc2ccc3c(c2)CCCO3)C1 (stereo unspecified)	10.6
COc1c(CNCCNC(=O)Cc2ccc(F)cc2)c(C)nn1C	-3.09
CC(C)c1nc(CN2CCCC2Cn2cncn2)no1 (stereo unspecified)	-7.3
O=C(c1cccc2c1OCCO2)N1CCCC1Cn1cccn1 (stereo unspecified)	-10.7
COc1cccc(-n2nnc(C(=O)N3CCOC(C)C3)c2C)c1 (stereo unspecified)	-9.95
Cc1cc(NCC2CCS(=O)(=O)C2)n2nc(C)cc2n1 (stereo unspecified)	1.41
c1cc(CNCc2cccc3c2OCCCO3)cc(Cn2cncn2)c1	8.1
Cn1cc(C(=O)CC2CCCN2C(=O)c2c[nH]c3ccccc23)cn1 (stereo unspecified)	-1.39
Cc1ccccc1C(=O)N1CCC(n2nnc3cc(F)ccc32)CC1	3.94
CCn1cc(NC(=O)C2CCN(CC(=O)NC3CCCC3)CC2)cn1	-6.52
CCOCCN1CCN(CCC(=O)N2CCCCC2)CC1	-7.71
O=C(Nc1cccnc1)[C@@H]1COC[C@H]2CN(C3CCCC3)C[C@H]21	5.74
CN(C)Cc1cc(-c2nccn2CCn2cccn2)ccc1O	-50.5
Cc1cc(C)n(CC2(CNC(=O)C(c3ccc(F)cc3)N(C)C)CC2)n1 (stereo unspecified)	0.438
CCNc1c(NC(=O)C(C)(C)C)c(=O)oc2ccccc12	-1.97
CCOc1ccc2cc(C(=O)NCCC(=O)N(C)C)[nH]c2c1	-6.16
CN(Cc1nnc(C2CC2)n1C)C1CCN(CCc2ccccc2)C1 (stereo unspecified)	2.03

SMILES	cytotoxicity at 10 µM [%]
Cn1cc(-c2ncc3c(c2C(=O)O)CCN(Cc2ccco2)C3)cn1	6.15
Cc1n[nH]c(NC(=O)c2ccc(COCC(F)(F)F)cc2)c1C	-0.81
CCCOC1CCCN(Cc2nc(-c3cccs3)oc2C)C1 (stereo unspecified)	-53.1
CN1CC2(CCN(C(=O)Cc3ccc(O)c(F)c3)CC2)CC1=O	1.87
O=c1ccc(-c2ccccc2F)nn1CCN1CCCS1(=O)=O	-10
Cc1cc(CS(=O)(=O)C(C)c2ccc(F)cc2)on1 (stereo unspecified)	-0.0986
Cc1cccc(OCCN2CCN(Cc3cnn(CCO)c3)CC2)c1	-5.16
Nc1nc2c(c(N3CCC(CCn4cccn4)CC3)n1)CCNCC2	-4.17
Cc1ccc(-c2nc(CN(Cc3cccs3)C3CCS(=O)(=O)C3)cs2)o1 (stereo unspecified)	11.4
CNC(=O)C1(N2CCC[C@H]2C(=O)NC2CCCCC2)CCOCC1	-1.25
Cc1nc2cc(C(=O)N(CCC#N)CCC#N)ccc2n1C	-3.91
Cc1ccnn1CC(=O)N1CCCN(C2Cc3ccccc3C2)CC1	-120
Cc1nc(N2CCN(C)CC2)ncc1C(=O)N1CCC(O)(CO)CC1	-0.395
CCOCCC(=O)N(C)Cc1noc(C(C)C)n1	6.13
O=C(N[C@H]1CCCC[C@@H]1O)c1cccc(-c2nc3ccccc3[nH]2)c1	-3.65
Cc1nn(C)cc1-c1ccnc(N2CCN(c3cnccn3)CC2)n1	7.26
COCCNC(=O)c1cc2c(s1)CCN2C(=O)c1ccccc1	-12.9
CN1CCN(C(=O)c2cc3sccc3n2Cc2ccc(Cl)cc2)CC1	1.05
COCCCNS(=O)(=O)c1ccc2c(c1)NC(=O)C(C)O2 (stereo unspecified)	1.52
CCc1noc(C(C)N2CCC(NS(=O)(=O)c3cccs3)CC2)n1 (stereo unspecified)	8.45
Cc1cnn(CC(C)NCC(=O)NC2CCOCC2)c1 (stereo unspecified)	15.6

SMILES	cytotoxicity at 10 µM [%]
COc1cc2nc(C)n(CC(=O)NCCO)c(=O)c2cc1OC	-8.12
Cc1cccc(CN2C(=O)CCC23CCN(c2ncc(F)cn2)CC3)n1	9.11
Cc1nn(C)c(C)c1C(C)NCc1ccc(OC(C)C)cc1 (stereo unspecified)	15.3
COc1ccc(CNc2ncnc3c2NC(=O)CN3)cc1	11.8
COCCN1CCC2(CC1)CC(CC(N)=O)c1ccc(F)cc12 (stereo unspecified)	8.98
CCOc1ccc(-n2nnc(C(=O)O)c2-c2ccccn2)cc1	-9.31
CSc1ccc(OCCN2CCNC(=O)C2C)cc1 (stereo unspecified)	8.57
O=C(CSCC1CC1)N1CCCC(c2nccn2Cc2cccnc2)C1 (stereo unspecified)	3.86
Cc1ncsc1C(=O)N(C)Cc1ccncc1	-0.524
CCc1cc(C(=O)N2CCC(c3cc4ncccc4cn3)CC2)on1	-13
Cc1nn(C)cc1S(=O)(=O)NC1(CN2CCOCC2)CCCCC1	-8.27
CN(C)Cc1nnc(C2CCN(c3nccc(N)n3)CC2)n1C1CC1	-1.99
COc1ccc(-c2n[nH]cc2CN(C)Cc2nnc(C)o2)c(F)c1	-3.01
O=C(NCCn1nc(-n2cncn2)ccc1=O)c1ccccc1Br	-2.02
CC(C)N1CCC2(CCCN(c3nccc(C(F)(F)F)n3)C2)CC1	10.9
CCc1cc(N[C@H]2CCC[C@H]2CO)n2nccc2n1	-10.1
Cn1cc(CN2Cc3c(cnn3C)C(COCC3CC3)C2)cn1 (stereo unspecified)	-2.8
Cc1nc(CN2CCC(N(C)Cc3noc(C(C)C)n3)C2)cs1 (stereo unspecified)	-14.1
CN1CCN(Cc2cnc(S(=O)(=O)CC3CC3)n2CC2CCCO2)CC1 (stereo unspecified)	-2.87
O=C(NC[C@H]1CCCN1)c1cc(COc2cccc(C(F)(F)F)c2)[nH]n1	-7.59
O=C(NCCOc1ccc2c(c1)OCO2)N1CCC1	-6.24

SMILES	cytotoxicity at 10 µM [%]
Cc1noc(C)c1CN1C[C@@H]2OCCN(Cc3cnn(C)c3)[C@@H]2C1	-139
CSc1[nH]c(=O)c(C(=O)N2CCCC2c2cccs2)cc1C#N (stereo unspecified)	-3.49
O=C(Nc1ccc(F)c(Cl)c1)N1CCCN([C@H]2COC[C@@H]2O)CC1	-40.7
O=C(C1CCOCC1)N1CCC2(CCNCC2)C1	3.41
CC1CCC(O)(CSc2nnnn2C2CC2)CC1 (stereo unspecified)	-1.97
CN(C)CCn1c(=O)oc2ccc(NC(=O)N3CCCCCC3)cc21	-3.59
N#Cc1cnc(NCc2cccc(C(=O)N3CCCC3)c2)c(Cl)c1	-0.657
CCn1c(C2CCN(C(=O)COCC(F)(F)C(F)F)CC2)n[nH]c1=O	-55
CCOc1ccc(CN2CCOCC2c2[nH]ncc2C)cc1CO (stereo unspecified)	-2.92
Cc1cnc2c(S(=O)(=O)NCC3CCS(=O)(=O)C3)cccc2c1 (stereo unspecified)	-7.52
CCN1CCOC(CNc2nccc(OC)n2)C1 (stereo unspecified)	-0.572
COc1cccc2c1OCCCN(Cc1ccc(C(N)=O)c(=O)[nH]1)C2	4.82
Cc1cccc(CN2C[C@@H]3OCCN(C)[C@@H]3C2)n1	1.73
CC(C)c1cc(N(C)Cc2cc(C3CC3)on2)n2nccc2n1	4.28
N#Cc1cccc(CN2CCCC2c2ccc[nH]2)c1 (stereo unspecified)	-11.9
Cc1nnc(N2C[C@@H]3CCCO[C@@H]3[C@H](N3CCCC3=O)C2)s1	17.4
O[C@H]1CN(CCOc2ccc(F)cc2)CC[C@@]12CCCO2	-28.8
Cn1nccc1CN1CCOC(c2cccc(-c3cncnc3)n2)C1 (stereo unspecified)	0.88
